Laboratory results as given in ChEMBL document CHEMBL1770061, “Synthesis and antiproliferative activity of new cytotoxic azanaphthoquinone pyrrolo-annelated derivatives: Part II” (Bioorg Med Chem Lett, 2011).
Converted amounts (≈) assume the structure as drawn. The source made the active and inactive calls. The rule behind the calls is not given here.

Tests used:
[1] = Antiproliferative activity against human KB/HeLa cells after 48 hrs by XTT assay; format: functional, cell-based
Procedure, shortened: (§1)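 Compounds were added from DMSO stocks as a 10-point half-log dilution series, with final DMSO adjusted to 0.3%. Cells were incubated for 45 h at 37 °C/5% CO2, then with 1 mg/ml XTT plus PMS for a further 3 h. Absorbance at 490 nm was read after 48 h total. Untreated cells were set as 0% and cell-free blanks as 100% inhibition. EC50 came from nonlinear regression of at least two independent assays.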

SK-OV-3 [2] = assay: Antiproliferative activity against human SKOV3 cells after 48 hrs by XTT assay; format: functional, cell-based; conditions: SK-OV-3, 48 h
Procedure, shortened: (§2)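 Compounds dissolved in DMSO were added as a 10-point half-log dilution series, with final DMSO adjusted to 0.3%. Cells were incubated 45 h at 37 °C/5% CO2, then XTT (1 mg/ml) plus PMS was added for 3 h more (48 h total). Absorbance was read at 490 nm. Untreated cells were set as 0% inhibition and cell-free blanks as 100%. EC50 was fitted by nonlinear regression from ≥2 independent assays and reported as mean ± SD.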

SF-268 [3] = assay: Antiproliferative activity against human SF268 cells after 48 hrs by XTT assay; format: functional, cell-based; conditions: SF-268, 48 h; procedure, shortened: as §1
NCI-H460 [4] = assay: Antiproliferative activity against human NCI-H460 cells after 48 hrs by XTT assay; format: functional, cell-based; conditions: NCI-H460, 48 h; procedure, shortened: as §1
[5] = Antiproliferative activity against human RKOp27 cells after 48 hrs by XTT assay; format: functional, cell-based; conditions: RKOp27, 48 h; procedure, shortened: as §1
[6] = Antiproliferative activity against human RKOp27IND cells after 48 hrs by XTT assay; format: functional, cell-based; procedure, shortened: as §2
SF-268 [7] = assay: Antiproliferative activity against human SF268 cells assessed as growth inhibition at 3.16 ug/ml after 48 hrs by XTT assay; format: functional; conditions: for inhibition at 3.16 µg/mL: SF-268, 48 h
Procedure, shortened: (§3)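 This is the same 48 h XTT assay: 10-point half-log series, 0.3% final DMSO, 3 h XTT/PMS, A490, with untreated cells as 0% and blanks as 100% inhibition. Inhibition at the highest tested concentration was scored as none (<30%) or moderate (≥30%).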

[8] = (§4) Antiproliferative activity against human RKOp27IND cells assessed as growth inhibition at 3.16 ug/ml after 48 hrs by XTT assay; format: functional; procedure, shortened: as §3
[9] = Chemical stability of the compound in KH2PO4/Na2HPO4 buffer at pH 5.5 after 6 hrs by NMR spectroscopy; format: physicochemical; conditions: pH 5.5, 6 h
Procedure, shortened: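 Compounds were exposed at 37 °C to a KH2PO4/Na2HPO4 buffer at pH 5.5, prepared according to the European Pharmacopoeia.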

[10] = (§5) Antiproliferative activity against human KB/HeLa cells assessed as growth inhibition at 3.16 ug/ml after 48 hrs by XTT assay; format: functional; procedure, shortened: as §3
SK-OV-3 [11] = assay: Antiproliferative activity against human SKOV3 cells assessed as growth inhibition at 3.16 ug/ml after 48 hrs by XTT assay; format: functional; conditions: for inhibition at 3.16 µg/mL: SK-OV-3, 48 h; procedure, shortened: as §3
NCI-H460 [12] = assay: Antiproliferative activity against human NCI-H460 cells assessed as growth inhibition at 3.16 ug/ml after 48 hrs by XTT assay; format: functional; conditions: for inhibition at 3.16 µg/mL: NCI-H460, 48 h; procedure, shortened: as §3
[13] = (§6) Antiproliferative activity against human RKOp27 cells assessed as growth inhibition at 3.16 ug/ml after 48 hrs by XTT assay; format: functional; conditions: RKOp27, 48 h; procedure, shortened: as §3
KB = assay: as §5; format: functional; procedure, shortened: as §3
RKOp27 = assay: as §6; format: functional; procedure, shortened: as §3
Homo sapiens = species on record: Homo sapiens; assay: as §4; format: functional; procedure, shortened: as §3

| SMILES | EC50 [1] | EC50 (SK-OV-3 [2]) | EC50 (SF-268 [3]) | EC50 (NCI-H460 [4]) | EC50 [5] | EC50 [6] | inhibition at 3.16 µg/mL (SF-268 [7]) | inhibition at 3.16 µg/mL [8] | inhibition at 3.16 µg/mL [10] | inhibition at 3.16 µg/mL (SK-OV-3 [11]) | inhibition at 3.16 µg/mL (NCI-H460 [12]) | inhibition at 3.16 µg/mL [13] | further results |
| --- | --- | --- | --- | --- | --- | --- | --- | --- | --- | --- | --- | --- | --- |
| O=C1c2ccncc2C(=O)c2c1ccn2CCCCCCCN1CC1 | > 3.16 µg/mL | > 3.16 µg/mL | > 3.16 µg/mL | > 3.16 µg/mL | 1.19 µg/mL (≈ 3.54 µM) | > 3.16 µg/mL |  |  |  |  |  |  |  |
| CN(C)CCc1cn(CCCCCCCN2CC2)c2c1C(=O)c1ccncc1C2=O | > 3.16 µg/mL | > 3.16 µg/mL |  | > 3.16 µg/mL | > 3.16 µg/mL |  | < 30% | < 30% |  |  |  |  |  |
| O=C1c2ccncc2C(=O)c2c1ccn2CCCCCCC1CO1 (centres undefined) |  |  |  |  |  |  | < 30% | < 30% | < 30% | < 30% | < 30% | < 30% | Stability [9]: Stable |
| CN(C)CCCn1cc(CCN(C)C)c2c1C(=O)c1cnccc1C2=O | > 3.16 µg/mL | > 3.16 µg/mL | > 3.16 µg/mL | > 3.16 µg/mL | > 3.16 µg/mL | > 3.16 µg/mL |  |  |  |  |  |  |  |
| CN(C)CCc1cn(CCCCCCCO)c2c1C(=O)c1ccncc1C2=O |  |  |  |  |  |  | < 30% | < 30% | < 30% | < 30% | < 30% | < 30% |  |
| O=C1c2c(O)ccc(O)c2C(=O)c2c(NCCNCCO)ccc(NCCNCCO)c21 [MITOXANTRONE] | 0.355 µg/mL (≈ 0.799 µM) | 0.121 µg/mL (≈ 0.272 µM) | 0.315 µg/mL (≈ 0.709 µM) | 0.122 µg/mL (≈ 0.275 µM) | 0.0865 µg/mL (≈ 0.195 µM) | 0.763 µg/mL (≈ 1.72 µM) |  |  |  |  |  |  |  |
| CN(C)CCc1cn(CCCCN2CC2)c2c1C(=O)c1ccncc1C2=O | 0.512 µg/mL (≈ 1.4 µM) | 1.51 µg/mL (≈ 4.12 µM) | 1.39 µg/mL (≈ 3.8 µM) | 0.722 µg/mL (≈ 1.97 µM) | 0.205 µg/mL (≈ 0.559 µM) | 1.35 µg/mL (≈ 3.68 µM) |  |  |  |  |  |  |  |
| CN(C)CCCc1cn(CCCN(C)C)c2c1C(=O)c1ccncc1C2=O |  |  |  | > 3.16 µg/mL | > 3.16 µg/mL |  | < 30% | < 30% | < 30% | < 30% |  |  |  |
| O=C1c2ccncc2C(=O)c2c1ccn2CC1CO1 (centres undefined) | 0.062 µg/mL (≈ 0.244 µM) | 0.265 µg/mL (≈ 1.04 µM) | 0.2 µg/mL (≈ 0.787 µM) | 0.062 µg/mL (≈ 0.244 µM) | 0.026 µg/mL (≈ 0.102 µM) | 1.3 µg/mL (≈ 5.11 µM) |  |  |  |  |  |  | Stability [9]: Stable |
| CS(=O)(=O)OCCCCCCCn1ccc2c1C(=O)c1cnccc1C2=O |  |  |  |  |  |  | < 30% | < 30% | < 30% | < 30% | < 30% | < 30% |  |
| CS(=O)(=O)OCCCCn1ccc2c1C(=O)c1cnccc1C2=O | > 3.16 µg/mL |  | > 3.16 µg/mL | > 3.16 µg/mL | > 3.16 µg/mL |  |  | < 30% |  | < 30% |  |  |  |
| O=C1c2ccncc2C(=O)c2c1ccn2CC(O)CN1CC1 (centres undefined) | 0.747 µg/mL (≈ 2.51 µM) | > 3.16 µg/mL | > 3.16 µg/mL | 2.21 µg/mL (≈ 7.44 µM) | 0.899 µg/mL (≈ 3.02 µM) | > 3.16 µg/mL |  |  |  |  |  |  |  |
| O=C1c2ccncc2C(=O)c2c1ccn2CCCC1CO1 (centres undefined) | > 3.16 µg/mL |  |  | > 3.16 µg/mL | > 3.16 µg/mL |  | ≥ 30% | < 30% |  | < 30% |  |  | Stability [9]: Stable |
| CS(=O)(=O)OCCn1ccc2c1C(=O)c1cnccc1C2=O |  |  |  | > 3.16 µg/mL |  |  | < 30% | ≥ 30% | < 30% | < 30% |  | < 30% |  |
| O=C1c2ccncc2C(=O)c2c1ccn2CCCC(O)CN1CC1 (centres undefined) | > 3.16 µg/mL |  |  | > 3.16 µg/mL | > 3.16 µg/mL |  | < 30% | < 30% |  | < 30% |  |  |  |
| CN(C)CCc1cn(CCNCCO)c2c1C(=O)c1ccncc1C2=O | > 3.16 µg/mL |  | > 3.16 µg/mL |  | > 3.16 µg/mL |  |  | < 30% |  | < 30% | < 30% |  |  |
| CN(C)CCc1cn(CCO)c2c1C(=O)c1ccncc1C2=O | > 3.16 µg/mL |  |  |  | > 3.16 µg/mL |  | < 30% | < 30% |  | < 30% | < 30% |  |  |
| CN(C)CCc1c[nH]c2c1C(=O)c1ccncc1C2=O |  |  |  |  |  |  | < 30% | < 30% | < 30% | < 30% | < 30% | < 30% |  |
| CN(C)CCc1cn(CCCCCCCOS(C)(=O)=O)c2c1C(=O)c1ccncc1C2=O |  |  |  |  |  |  |  |  |  |  |  |  | Stability [9]: Unstable |
| CNCCn1cc(CCN(C)C)c2c1C(=O)c1cnccc1C2=O | > 3.16 µg/mL | > 3.16 µg/mL | > 3.16 µg/mL | > 3.16 µg/mL | > 3.16 µg/mL | > 3.16 µg/mL |  |  |  |  |  |  |  |
| O=C1c2ccncc2C(=O)c2c1ccn2CCN1CC1 | > 3.16 µg/mL |  | > 3.16 µg/mL | > 3.16 µg/mL | > 3.16 µg/mL | > 3.16 µg/mL |  |  |  | < 30% |  |  |  |
| CN(C)CCCc1c[nH]c2c1C(=O)c1ccncc1C2=O |  |  |  |  |  |  | < 30% | < 30% | < 30% | < 30% |  | < 30% |  |
| CN(C)CCc1cn(CCN(C)C)c2c1C(=O)c1ccncc1C2=O |  |  |  |  |  |  | < 30% | < 30% | < 30% | < 30% | < 30% | < 30% |  |
| CN(C)CCc1cn(CCN2CC2)c2c1C(=O)c1ccncc1C2=O | 0.972 µg/mL (≈ 2.87 µM) | 2.74 µg/mL (≈ 8.09 µM) | 2.41 µg/mL (≈ 7.12 µM) | > 3.16 µg/mL | 0.784 µg/mL (≈ 2.32 µM) | 2.36 µg/mL (≈ 6.99 µM) |  |  |  |  |  |  |  |
| CN(C)CCc1cn(CCCCO)c2c1C(=O)c1ccncc1C2=O |  |  |  |  |  |  | < 30% | < 30% | < 30% | < 30% | < 30% | < 30% |  |
| O=C1c2ccncc2C(=O)c2c1ccn2CCCCN1CC1 | 0.549 µg/mL (≈ 1.86 µM) | 2.19 µg/mL (≈ 7.4 µM) | 1.89 µg/mL (≈ 6.41 µM) | 0.727 µg/mL (≈ 2.46 µM) | 0.299 µg/mL (≈ 1.01 µM) | 2.23 µg/mL (≈ 7.55 µM) |  |  |  |  |  |  |  |
| CN(C)CCc1cn(CCCCOS(C)(=O)=O)c2c1C(=O)c1ccncc1C2=O |  |  |  |  |  |  |  |  |  |  |  |  | Stability [9]: Unstable |
| CN(C)CCc1cn(CCOS(C)(=O)=O)c2c1C(=O)c1ccncc1C2=O |  |  |  |  |  |  |  | < 30% |  |  | < 30% | < 30% | inhibition (KB): inactive; inhibition (SK-OV-3 [11]): inactive; inhibition (SF-268 [7]): inactive; inhibition (NCI-H460 [12]): inactive; inhibition (RKOp27): inactive; inhibition (Homo sapiens): inactive |
| O=C1c2ccncc2C(=O)c2c1ccn2CCCCCCC(O)CN1CC1 (centres undefined) | > 3.16 µg/mL |  |  | > 3.16 µg/mL | > 3.16 µg/mL |  | < 30% | < 30% |  | < 30% |  |  |  |
